Results from ChEMBL document CHEMBL1629539, “Configuration of the 5'-methyl group modulates the biophysical and biological properties of locked nucleic acid (LNA) oligonucleotides” (J Med Chem, 2010).
Active and inactive are the calls of the source. The rule behind the calls is not given here.

How the values were obtained:
[1] = test system: Mus musculus; test: Hepatotoxicity in BALB/c mouse liver at 60 mg/kg, ip administered as single dose measured 72 hrs post dose
[2] = test system: Mus musculus; test: Reduction in PTEN mRNA expression in BALB/c mouse liver at 12 mg/kg, ip administered as single dose measured 72 hrs post dose; type: functional; conditions: route intraperitoneal
In short: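 Single ip injection at 12 or 60 mg/kg of phosphorothioate gapmer (14-base deoxy gap, two modified nucleotides per wing) against PTEN in Balb-c mice, n = 4/group. After sacrifice, liver PTEN mRNA reported as % down-regulation versus saline controls, and plasma ALT (IU/L) measured as the liver toxicity read-out.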

[3] = test system: Mus musculus; test: Reduction in PTEN mRNA expression in BALB/c mouse liver at 46 mg/kg, ip measured 72 hrs post dose by Rt-PCR; type: functional, organism-based; parameters: dose 46 mg/kg
In short: (§1)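 Balb-c mice, 4 per group, one ip dose at 23 or 46 mg/kg of 14-mer fully phosphorothioate gapmer ASO targeting PTEN. Sacrifice 72 h after dosing. Liver PTEN mRNA quantified by quantitative RT-PCR, expressed as % down-regulation versus saline-treated animals. Plasma ALT (IU/L) measured after sacrifice.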

[4] = test system: Mus musculus; test: Reduction in PTEN mRNA expression in BALB/c mouse liver at 23 mg/kg, ip measured 72 hrs post dose by Rt-PCR; type: functional, organism-based; parameters: dose 23 mg/kg
In short: as §1

[5] = test system: Mus musculus; test: Toxicity in BALB/c mouse assessed as increase in spleen weight at 4.5 mg/kg, ip administered twice weekly for 3 weeks measured after 72 hrs post last dose; type: organism-based; parameters: dose 4.5 mg/kg, route intraperitoneal; conditions: in vivo
In short: (§2)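 Balb-c mice (n = 4/group) dosed ip twice a week for 3 weeks at 0.5, 1.5, 4.5 and 15 mg/kg of PTEN-targeting 14-mer phosphorothioate gapmer. Sacrifice 72 h after last dose. Liver PTEN mRNA by quantitative RT-PCR as % versus saline, with ED50 derived from dose-response. Plasma ALT (IU/L) recorded. Spleen weight given as fold increase over saline group.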

[6] = test system: Mus musculus; test: Hepatoprotective activity in BALB/c mouse assessed as reduction of plasma alanine amino transferase levels at 15 mg/kg, ip administered twice weekly for 3 weeks measured after 72 hrs post last dose; type: functional, organism-based; parameters: dose 15 mg/kg
In short: as §2

[7] = test system: Mus musculus; test: Toxicity in BALB/c mouse assessed as increase in spleen weight at 1.5 mg/kg, ip administered twice weekly for 3 weeks measured after 72 hrs post last dose; type: organism-based; parameters: dose 1.5 mg/kg, route intraperitoneal; conditions: in vivo
In short: as §2

[8] = test system: Mus musculus; test: Reduction in PTEN mRNA expression in ip dosed BALB/c mouse liver administered twice weekly for 3 weeks measured after 72 hrs post last dose; type: functional
In short: as §2

[9] = test system: Mus musculus; test: Hepatoprotective activity in BALB/c mouse assessed as at 23 mg/kg, ip assessed as reduction of plasma alanine amino transferase levels after 72 hrs post dose; type: functional, organism-based; parameters: dose 23 mg/kg
In short: as §1

[10] = test system: Mus musculus; test: Hepatoprotective activity in BALB/c mouse assessed as at 46 mg/kg, ip assessed as reduction of plasma alanine amino transferase levels after 72 hrs post dose; type: functional, organism-based; parameters: dose 46 mg/kg
In short: as §1

[11] = test system: Mus musculus; test: Toxicity in BALB/c mouse assessed as increase in spleen weight at 15 mg/kg, ip administered twice weekly for 3 weeks measured after 72 hrs post last dose; type: organism-based; parameters: dose 15 mg/kg, route intraperitoneal; conditions: in vivo
In short: as §2

SMILES	Activity [1]	inhibition in vivo at 12 mg/kg [2] [%]	inhibition [3]	inhibition [4]	Activity [5]	Activity [6]	Activity [7]	ED50 [8] [mg/kg]	inhibition [8]	Activity [9]	Activity [10]	Activity [11]
Cc1cn([C@@H]2O[C@@]3(CO)CO[C@@H]2[C@@H]3OP(O)(=S)OC[C@@]23CO[C@@H]([C@H](n4cc(C)c(=O)[nH]c4=O)O2)[C@@H]3OP(O)(=S)OC[C@@]23CO[C@@H]([C@H](n4cnc5c(=O)[nH]c(N)nc54)O2)[C@@H]3OP(O)(=S)OC[C@@]23CO[C@@H]([C@H](n4ccc(N)nc4=O)O2)[C@@H]3OP(O)(=S)OC[C@@]23CO[C@@H]([C@H](n4cc(C)c(=O)[nH]c4=O)O2)[C@@H]3OP(O)(=S)OC[C@@]23CO[C@@H]([C@H](n4cnc5ncnc(N)c54)O2)[C@@H]3OP(O)(=S)OC[C@@]23CO[C@@H]([C@H]([n+]4c[nH]c5nc(N)[nH]c(=O)c54)O2)[C@@H]3OP(O)(=S)OC[C@@]23CO[C@@H]([C@H](n4ccc(N)nc4=O)O2)[C@@H]3OP(O)(=S)OC[C@@]23CO[C@@H]([C@H](n4ccc(N)nc4=O)O2)[C@@H]3OP(O)(=S)OC[C@@]23CO[C@@H]([C@H](n4cc(C)c(=O)[nH]c4=O)O2)[C@@H]3OP(O)(=S)OC[C@@]23CO[C@@H]([C@H](n4ccc(N)nc4=O)O2)[C@@H]3OP(O)(=S)OC[C@@]23CO[C@@H]([C@H](n4cc(C)c(=O)[nH]c4=O)O2)[C@@H]3OP(O)(=S)OC[C@@]23CO[C@@H]([C@H]([n+]4c[nH]c5nc(N)[nH]c(=O)c54)O2)[C@@H]3OP(O)(=S)OC[C@@]23CO[C@@H]([C@H]([n+]4c[nH]c5nc(N)[nH]c(=O)c54)O2)[C@@H]3OP(O)(=S)OC[C@@]23CO[C@@H]([C@H](n4cnc5ncnc(N)c54)O2)[C@@H]3OP(O)(=S)OC[C@@]23CO[C@@H]([C@H](n4cc(C)c(=O)[nH]c4=O)O2)[C@@H]3OP(O)(=S)OC[C@@]23CO[C@@H]([C@H](n4cc(C)c(=O)[nH]c4=O)O2)[C@@H]3OP(O)(=S)OC[C@@]23CO[C@@H]([C@H](n4cc(C)c(=O)[nH]c4=O)O2)[C@@H]3O)c(=O)nc1N (stereo partly drawn)	Toxic	90										
Cc1cn([C@@H]2O[C@@]3(COP(O)(=S)O[C@H]4[C@H]5OC[C@]4(COP(O)(=S)O[C@H]4[C@H]6OC[C@]4(COP(O)(=S)O[C@H]4[C@H]7OC[C@]4(COP(O)(=S)O[C@H]4[C@H]8OC[C@]4(COP(O)(=S)O[C@H]4[C@H]9OC[C@]4(COP(O)(=S)O[C@H]4[C@H]%10OC[C@]4(COP(O)(=S)O[C@H]4[C@H]%11OC[C@]4([C@H](C)O)O[C@H]%11n4ccc(=O)[nH]c4=O)O[C@H]%10n4ccc(N)nc4=O)O[C@H]9n4cnc9c(N)ncnc94)O[C@H]8n4cc(C)c(=O)[nH]c4=O)O[C@H]7n4cnc7nc(N)[nH]c(=O)c74)O[C@H]6n4cnc6nc(N)[nH]c(=O)c64)O[C@H]5N4CCC(N)=NC4=O)CO[C@@H]2[C@@H]3OP(O)(=S)OC[C@@]23CO[C@@H]([C@H](n4cnc5nc(N)[nH]c(=O)c54)O2)[C@@H]3OP(O)(=S)OC[C@@]23CO[C@@H]([C@H](n4ccc(N)nc4=O)O2)[C@@H]3OP(O)(=S)OC[C@@]23CO[C@@H]([C@H](n4cnc5c(N)ncnc54)O2)[C@@H]3OP(O)(=S)OC[C@@]23CO[C@@H]([C@H](n4cnc5nc(N)[nH]c(=O)c54)O2)[C@@H]3OP(O)(=S)OC[C@@]23CO[C@@H]([C@H](n4ccc(N)nc4=O)O2)[C@@H]3OP(O)(=S)OC[C@@]23CO[C@@H]([C@H](n4ccc(=O)[nH]c4=O)O2)[C@@H]3O)c(=O)[nH]c1=O (stereo partly drawn)			Active	inactive	Non-toxic	Active	Non-toxic	6	Dose-dependent effect	Active	Active	
Cc1cn([C@@H]2O[C@@]3(COP(O)(=S)O[C@@H]4[C@H]5OC[C@]4(CO)O[C@H]5n4cc(C)c(=O)[nH]c4=O)CO[C@@H]2[C@@H]3OP(O)(=S)OC[C@@]23CO[C@@H]([C@H](n4cnc5c(N)ncnc54)O2)[C@@H]3OP(O)(=S)OC[C@@]23CO[C@@H]([C@H](n4cc(C)c(=O)[nH]c4=O)O2)[C@@H]3OP(O)(=S)OC[C@@]23CO[C@@H]([C@H](n4cnc5nc(N)[nH]c(=O)c54)O2)[C@@H]3OP(O)(=S)OC[C@@]23CO[C@@H]([C@H](n4cnc5nc(N)[nH]c(=O)c54)O2)[C@@H]3OP(O)(=S)OC[C@@]23CO[C@@H]([C@H](N4CCC(N)=NC4=O)O2)[C@@H]3OP(O)(=S)OC[C@@]23CO[C@@H]([C@H](n4cc(C)c(=O)[nH]c4=O)O2)[C@@H]3OP(O)(=S)OC[C@@]23CO[C@@H]([C@H](n4cnc5nc(N)[nH]c(=O)c54)O2)[C@@H]3OP(O)(=S)OC[C@@]23CO[C@@H]([C@H](n4ccc(N)nc4=O)O2)[C@@H]3OP(O)(=S)OC[C@@]23CO[C@@H]([C@H](n4cnc5c(N)ncnc54)O2)[C@@H]3OP(O)(=S)OC[C@@]23CO[C@@H]([C@H](n4cnc5nc(N)[nH]c(=O)c54)O2)[C@@H]3OP(O)(=S)OC[C@@]23CO[C@@H]([C@H](n4cc(C)c(N)nc4=O)O2)[C@@H]3OP(O)(=S)OC[C@@]23CO[C@@H]([C@H](n4ccc(=O)[nH]c4=O)O2)[C@@H]3O)c(=O)nc1N (stereo partly drawn)					Toxic		Toxic	3.1	Dose-dependent effect	inactive	inactive	Non-toxic
